The record followed here is ChEMBL document CHEMBL5661979, “Pharmacological inhibition of BMK1 suppresses tumor growth through promyelocytic leukemia protein” (Cancer Cell, 2010).

Series [1] addresses Cyclin-G-associated kinase (Homo sapiens) (UniProt O14976). The series is described as follows: Inhibition of GAK (unknown origin) assessed as remaining activity at 10 uM by ATP-competition binding assay relative to control.
Series [2] concerns the target Ribosomal protein S6 kinase alpha-1 (Homo sapiens, UniProt Q15418). The series is described as follows: Inhibition of C-terminal RPS6KA1 kinase domain (unknown origin) assessed as remaining activity at 10 uM by ATP-competition binding assay relative to control.
The target in series [3] is Dual specificity mitogen-activated protein kinase kinase 4 (Homo sapiens, UniProt P45985). The series is described as follows: Inhibition of MAP2K4 in human HeLa cells lysate pre incubated for 15 mins followed by ATP acyl phosphate probe addition and measured after 10 mins by LC-MS/MS analysis. It counts as subcellular.
Sequence of Dual specificity mitogen-activated protein kinase kinase 4 (P45985 whole entry): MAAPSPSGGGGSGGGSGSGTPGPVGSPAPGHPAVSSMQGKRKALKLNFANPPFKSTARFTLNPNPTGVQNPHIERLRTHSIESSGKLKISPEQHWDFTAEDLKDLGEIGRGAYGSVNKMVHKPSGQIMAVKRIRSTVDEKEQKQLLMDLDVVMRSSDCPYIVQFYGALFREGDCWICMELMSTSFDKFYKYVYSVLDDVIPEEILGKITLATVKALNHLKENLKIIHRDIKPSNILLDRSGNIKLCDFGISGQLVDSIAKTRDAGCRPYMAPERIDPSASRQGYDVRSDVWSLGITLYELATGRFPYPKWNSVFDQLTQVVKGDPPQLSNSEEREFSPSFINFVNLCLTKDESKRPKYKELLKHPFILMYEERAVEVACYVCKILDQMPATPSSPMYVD
Series [4] has as its target Serine/threonine-protein kinase 16 (Homo sapiens, UniProt O75716). The series is described as follows: Inhibition of MPSK1 in human HeLa cells lysate pre incubated for 15 mins followed by ATP acyl phosphate probe addition and measured after 10 mins by LC-MS/MS analysis. It counts as subcellular.
Series [5] addresses Serine/threonine-protein kinase 4 (Homo sapiens, UniProt Q13043). The series is described as follows: Inhibition of MST1 in human HeLa cells lysate pre incubated for 15 mins followed by ATP acyl phosphate probe addition and measured after 10 mins by LC-MS/MS analysis. It counts as subcellular.
Series [6] concerns the target Mitogen-activated protein kinase 14 (Homo sapiens, UniProt Q16539). The series is described as follows: Inhibition of P38a interaction site in human HeLa cells lysate pre incubated for 15 mins followed by ATP acyl phosphate probe addition and measured after 10 mins by LC-MS/MS analysis. In kind it is subcellular.
Series [7] deals with Eukaryotic translation initiation factor 2-alpha kinase 3 (Homo sapiens, UniProt Q9NZJ5). The series is described as follows: Inhibition of PEK in human HeLa cells lysate pre incubated for 15 mins followed by ATP acyl phosphate probe addition and measured after 10 mins by LC-MS/MS analysis. In kind it is subcellular.
Series [8] addresses T1, Serine/threonine-protein kinase 38-like (Homo sapiens, UniProt Q9Y2H1). The series is described as follows: Inhibition of NDR2 in human HeLa cells lysate pre incubated for 15 mins followed by ADP acyl phosphate probe addition and measured after 10 mins by LC-MS/MS analysis. In kind it is subcellular.
Series [9] addresses T2, Phosphatidylinositol 5-phosphate 4-kinase type-2 alpha (Homo sapiens, UniProt P48426).
T2 sequence (P48426 whole entry): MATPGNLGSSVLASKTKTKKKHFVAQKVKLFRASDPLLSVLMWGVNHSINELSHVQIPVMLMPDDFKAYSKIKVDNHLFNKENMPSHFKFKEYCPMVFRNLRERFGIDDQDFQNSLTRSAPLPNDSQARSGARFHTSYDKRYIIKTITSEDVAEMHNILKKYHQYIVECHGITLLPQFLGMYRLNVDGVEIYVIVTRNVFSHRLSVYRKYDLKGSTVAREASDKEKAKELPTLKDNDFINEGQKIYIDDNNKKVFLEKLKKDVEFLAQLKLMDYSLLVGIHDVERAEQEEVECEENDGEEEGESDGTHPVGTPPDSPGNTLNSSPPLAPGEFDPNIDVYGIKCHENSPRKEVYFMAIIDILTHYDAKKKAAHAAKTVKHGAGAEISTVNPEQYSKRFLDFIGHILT
The series is described as follows: Inhibition of PIP5K2A LIP1 site in human HeLa cells lysate pre incubated for 15 mins followed by ADP acyl phosphate probe addition and measured after 10 mins by LC-MS/MS analysis. In kind it is subcellular.

The target in series [10] is Cyclin-dependent kinase 2 (Homo sapiens, UniProt P24941). The series is described as follows: Inhibition of CDK2 in human HeLa cells lysate at 50 uM pre incubated for 15 mins followed by ADP acyl phosphate probe addition and measured after 10 mins by LC-MS/MS analysis relative to control. In kind it is subcellular. The following applies: time 25.0 min. The procedure, abridged: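 KiNativ profiling in HeLa lysate (5 mg/mL total protein). Lysate incubated 15 min with inhibitor at 50, 10, 2, 0.8 or 0 μM. ATP or ADP acylphosphate probe then added (5 μM final) and reacted 10 min. Reaction stopped with urea and analysed by targeted MS, using up to four fragment ions per kinase peptide-probe conjugate. % inhibition taken against untreated lysate. Run in duplicate.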

Series [11] can be described thus: Inhibition of SRPK1/2 in human HeLa cells lysate at 50 uM pre incubated for 15 mins followed by ADP acyl phosphate probe addition and measured after 10 mins by LC-MS/MS analysis relative to control. To be noted: 25 min, condition cancer.
Series [12] in a line: Inhibition of CK1g1/g2/g3 in human HeLa cells lysate at 50 uM pre incubated for 15 mins followed by ADP acyl phosphate probe addition and measured after 10 mins by LC-MS/MS analysis relative to control. The following applies: 25 min, condition cancer.
Series [13] addresses T1, Serine/threonine-protein kinase 38-like. The series is described as follows: Inhibition of NDR2 in human HeLa cells lysate at 10 uM pre incubated for 15 mins followed by ADP acyl phosphate probe addition and measured after 10 mins by LC-MS/MS analysis relative to control. In kind it is subcellular. The following applies: time 25.0 min.
Target sequence in this assay (Q9Y2H1 2-464 limits assumed): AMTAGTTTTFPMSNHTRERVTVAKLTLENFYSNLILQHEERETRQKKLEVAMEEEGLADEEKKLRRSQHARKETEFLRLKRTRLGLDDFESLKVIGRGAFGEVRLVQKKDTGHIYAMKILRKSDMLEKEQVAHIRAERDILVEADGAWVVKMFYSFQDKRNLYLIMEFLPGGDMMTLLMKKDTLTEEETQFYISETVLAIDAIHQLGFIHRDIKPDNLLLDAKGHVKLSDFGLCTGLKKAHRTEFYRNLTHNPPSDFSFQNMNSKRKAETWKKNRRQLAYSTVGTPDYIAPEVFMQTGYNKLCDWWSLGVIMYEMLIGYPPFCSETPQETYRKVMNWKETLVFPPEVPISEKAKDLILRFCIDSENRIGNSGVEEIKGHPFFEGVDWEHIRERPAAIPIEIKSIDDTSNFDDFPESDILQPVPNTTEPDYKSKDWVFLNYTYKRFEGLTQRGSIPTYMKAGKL
The target of series [14] is Serine/threonine-protein kinase B-raf (Homo sapiens, UniProt P15056). The series is described as follows: Inhibition of BRAF in human HeLa cells lysate at 10 uM pre incubated for 15 mins followed by ADP acyl phosphate probe addition and measured after 10 mins by LC-MS/MS analysis relative to control. In kind it is subcellular. To be noted: time 25.0 min. The procedure, abridged:
(§1)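 KiNativ-type profiling in HeLa lysate (5 mg/mL total protein). Lysate preincubated 15 min with inhibitor at 50, 10, 2, 0.8 or 0 μM, then ATP or ADP acylphosphate probe added (5 μM final) for 10 min. Reaction stopped with urea and analysed by targeted MS, using up to four fragment ions per kinase peptide-probe conjugate. % inhibition calculated against untreated lysate. Duplicate reactions.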

Series [15] is described as follows: Inhibition of MSK1/2 domain 1 in human HeLa cells lysate at 50 uM pre incubated for 15 mins followed by ATP acyl phosphate probe addition and measured after 10 mins by LC-MS/MS analysis relative to control. The following applies: 25 min, condition cancer.
Series [16] addresses Calcium/calmodulin-dependent protein kinase type II subunit delta (Homo sapiens, UniProt Q13557). The series is described as follows: Inhibition of CAMK2d in human HeLa cells lysate at 10 uM pre incubated for 15 mins followed by ATP acyl phosphate probe addition and measured after 10 mins by LC-MS/MS analysis relative to control. In kind it is subcellular. To be noted: time 25.0 min. The procedure, abridged: as §1

For series [17], the target named is Tyrosine-protein kinase Fer (Homo sapiens, UniProt P16591). The series is described as follows: Inhibition of FER in human HeLa cells lysate at 2 uM pre incubated for 15 mins followed by ATP acyl phosphate probe addition and measured after 10 mins by LC-MS/MS analysis relative to control. It counts as subcellular. The following applies: time 25.0 min.
Series [18] concerns the target Casein kinase I isoform alpha (Homo sapiens, UniProt P48729). The series is described as follows: Inhibition of CK1alpha in human HeLa cells lysate at 2 uM pre incubated for 15 mins followed by ATP acyl phosphate probe addition and measured after 10 mins by LC-MS/MS analysis relative to control. It counts as subcellular. To be noted: time 25.0 min.
Series [19] concerns the target Serine/threonine-protein kinase SMG1 (Homo sapiens, UniProt Q96Q15). The series is described as follows: Inhibition of SMG1 in human HeLa cells lysate at 2 uM pre incubated for 15 mins followed by ATP acyl phosphate probe addition and measured after 10 mins by LC-MS/MS analysis relative to control. It counts as subcellular. The following applies: time 25.0 min.
Series [20] deals with DNA-dependent protein kinase catalytic subunit (Homo sapiens, UniProt P78527). The series is described as follows: Inhibition of PRKDC in human HeLa cells lysate at 2 uM pre incubated for 15 mins followed by ATP acyl phosphate probe addition and measured after 10 mins by LC-MS/MS analysis relative to control. In kind it is subcellular. The following applies: time 25.0 min.

Series [21] in a line: Toxicity in C57Bl/6 mouse assessed as effect on albumin level at 50 mg/kg, ip for 14 days (reference value: 3 g/dl). It counts as organism-based. To be noted: in vivo, 336 h, time 14 day.

Broadly, the IC50 is the concentration that gives 50% inhibition. Lower therefore signals greater potency. Usually inhibition stands for the relative decrease from the control value, in per cent.

Sequence of Serine/threonine-protein kinase 4 (Q13043 whole entry): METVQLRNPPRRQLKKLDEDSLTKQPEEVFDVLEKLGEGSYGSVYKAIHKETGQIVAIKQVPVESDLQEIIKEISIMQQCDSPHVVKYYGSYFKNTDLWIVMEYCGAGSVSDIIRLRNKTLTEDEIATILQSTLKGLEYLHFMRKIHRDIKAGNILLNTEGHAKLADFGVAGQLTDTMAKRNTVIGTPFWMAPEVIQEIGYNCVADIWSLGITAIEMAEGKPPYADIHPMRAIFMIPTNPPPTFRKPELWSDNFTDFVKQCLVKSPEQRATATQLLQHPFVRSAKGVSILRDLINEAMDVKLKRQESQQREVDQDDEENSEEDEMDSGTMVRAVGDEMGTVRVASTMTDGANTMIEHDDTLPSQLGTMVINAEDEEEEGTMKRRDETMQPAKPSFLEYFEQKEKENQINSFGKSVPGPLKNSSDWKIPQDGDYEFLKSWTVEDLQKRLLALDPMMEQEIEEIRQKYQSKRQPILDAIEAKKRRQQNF
Sequence of Calcium/calmodulin-dependent protein kinase type II subunit delta (Q13557 whole entry): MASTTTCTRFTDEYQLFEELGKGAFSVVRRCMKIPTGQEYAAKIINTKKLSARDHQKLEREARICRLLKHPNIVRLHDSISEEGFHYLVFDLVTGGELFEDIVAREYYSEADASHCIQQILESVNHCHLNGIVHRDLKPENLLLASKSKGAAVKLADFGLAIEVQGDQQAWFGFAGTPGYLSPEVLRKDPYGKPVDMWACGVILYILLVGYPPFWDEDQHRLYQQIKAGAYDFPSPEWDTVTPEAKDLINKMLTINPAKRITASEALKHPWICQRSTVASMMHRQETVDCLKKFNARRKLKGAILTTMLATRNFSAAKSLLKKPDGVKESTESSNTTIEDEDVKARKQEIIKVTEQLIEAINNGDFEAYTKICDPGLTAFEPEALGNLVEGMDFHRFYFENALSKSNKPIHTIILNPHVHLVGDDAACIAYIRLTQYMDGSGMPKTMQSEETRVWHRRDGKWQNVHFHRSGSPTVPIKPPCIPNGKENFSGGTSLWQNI
Sequence of Cyclin-G-associated kinase (Homo sapiens) (O14976 whole entry, the tested form may be a part): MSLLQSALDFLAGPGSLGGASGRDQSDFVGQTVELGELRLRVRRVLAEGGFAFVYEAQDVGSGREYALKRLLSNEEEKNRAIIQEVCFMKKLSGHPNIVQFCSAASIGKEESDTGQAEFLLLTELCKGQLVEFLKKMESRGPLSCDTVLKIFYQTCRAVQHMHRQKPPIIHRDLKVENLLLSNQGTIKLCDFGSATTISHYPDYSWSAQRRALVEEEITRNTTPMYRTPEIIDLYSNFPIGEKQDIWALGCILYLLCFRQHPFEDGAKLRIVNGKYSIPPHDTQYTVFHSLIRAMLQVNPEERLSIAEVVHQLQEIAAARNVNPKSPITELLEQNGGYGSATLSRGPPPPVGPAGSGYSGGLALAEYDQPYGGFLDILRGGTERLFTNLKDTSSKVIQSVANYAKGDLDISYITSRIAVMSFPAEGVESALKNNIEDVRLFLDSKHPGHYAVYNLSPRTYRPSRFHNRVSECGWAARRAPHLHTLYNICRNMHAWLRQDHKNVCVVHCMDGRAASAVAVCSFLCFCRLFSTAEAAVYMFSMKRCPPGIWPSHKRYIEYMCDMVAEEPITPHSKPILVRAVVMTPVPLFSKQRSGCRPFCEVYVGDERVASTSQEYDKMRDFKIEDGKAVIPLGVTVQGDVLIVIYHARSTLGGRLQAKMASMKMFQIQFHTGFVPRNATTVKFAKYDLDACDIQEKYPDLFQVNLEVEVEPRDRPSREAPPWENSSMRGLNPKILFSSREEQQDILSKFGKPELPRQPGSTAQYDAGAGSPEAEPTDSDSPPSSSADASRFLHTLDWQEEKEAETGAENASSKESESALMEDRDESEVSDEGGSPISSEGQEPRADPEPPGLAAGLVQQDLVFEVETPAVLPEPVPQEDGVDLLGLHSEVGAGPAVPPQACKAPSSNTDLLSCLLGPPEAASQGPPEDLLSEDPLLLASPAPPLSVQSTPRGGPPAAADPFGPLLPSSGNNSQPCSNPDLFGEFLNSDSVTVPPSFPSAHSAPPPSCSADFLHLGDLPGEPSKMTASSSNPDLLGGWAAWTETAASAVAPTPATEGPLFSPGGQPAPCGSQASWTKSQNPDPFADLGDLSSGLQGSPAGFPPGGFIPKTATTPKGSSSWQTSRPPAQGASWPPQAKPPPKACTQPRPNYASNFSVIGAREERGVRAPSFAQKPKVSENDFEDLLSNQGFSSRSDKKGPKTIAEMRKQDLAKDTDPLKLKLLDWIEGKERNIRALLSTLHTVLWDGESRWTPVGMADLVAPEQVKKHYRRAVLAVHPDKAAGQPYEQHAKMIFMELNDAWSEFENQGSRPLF
Sequence of Serine/threonine-protein kinase B-raf (P15056 whole entry, the tested form may be a part): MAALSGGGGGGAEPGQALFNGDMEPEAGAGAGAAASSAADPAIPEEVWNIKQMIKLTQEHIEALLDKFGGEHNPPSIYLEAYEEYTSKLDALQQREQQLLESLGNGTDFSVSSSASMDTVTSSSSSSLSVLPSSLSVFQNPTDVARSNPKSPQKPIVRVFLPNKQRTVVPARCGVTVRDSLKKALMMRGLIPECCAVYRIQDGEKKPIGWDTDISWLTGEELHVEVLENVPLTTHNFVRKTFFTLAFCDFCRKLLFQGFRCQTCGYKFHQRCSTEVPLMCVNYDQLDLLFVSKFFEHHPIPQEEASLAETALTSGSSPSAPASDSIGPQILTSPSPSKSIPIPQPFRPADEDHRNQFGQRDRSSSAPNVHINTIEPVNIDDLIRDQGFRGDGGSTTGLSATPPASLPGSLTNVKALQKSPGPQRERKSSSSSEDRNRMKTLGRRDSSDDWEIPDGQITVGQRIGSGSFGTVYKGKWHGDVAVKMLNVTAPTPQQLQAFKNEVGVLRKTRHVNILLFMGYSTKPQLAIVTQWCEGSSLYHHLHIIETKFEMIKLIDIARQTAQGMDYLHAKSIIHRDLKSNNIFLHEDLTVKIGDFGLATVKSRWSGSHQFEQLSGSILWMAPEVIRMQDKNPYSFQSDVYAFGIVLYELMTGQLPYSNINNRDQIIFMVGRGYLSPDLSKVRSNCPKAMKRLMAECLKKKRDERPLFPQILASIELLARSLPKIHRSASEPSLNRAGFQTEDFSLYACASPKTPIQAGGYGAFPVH
Sequence of Serine/threonine-protein kinase 16 (O75716 whole entry): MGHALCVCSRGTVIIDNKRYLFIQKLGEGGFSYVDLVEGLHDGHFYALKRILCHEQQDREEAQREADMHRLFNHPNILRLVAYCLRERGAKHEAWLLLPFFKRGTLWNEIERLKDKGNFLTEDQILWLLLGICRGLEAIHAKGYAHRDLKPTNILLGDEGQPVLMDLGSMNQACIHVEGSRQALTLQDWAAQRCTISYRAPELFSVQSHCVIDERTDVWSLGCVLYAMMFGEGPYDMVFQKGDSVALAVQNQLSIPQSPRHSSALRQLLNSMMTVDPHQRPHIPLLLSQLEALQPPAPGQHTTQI
Sequence of Ribosomal protein S6 kinase alpha-1 (Q15418 whole entry, the tested form may be a part): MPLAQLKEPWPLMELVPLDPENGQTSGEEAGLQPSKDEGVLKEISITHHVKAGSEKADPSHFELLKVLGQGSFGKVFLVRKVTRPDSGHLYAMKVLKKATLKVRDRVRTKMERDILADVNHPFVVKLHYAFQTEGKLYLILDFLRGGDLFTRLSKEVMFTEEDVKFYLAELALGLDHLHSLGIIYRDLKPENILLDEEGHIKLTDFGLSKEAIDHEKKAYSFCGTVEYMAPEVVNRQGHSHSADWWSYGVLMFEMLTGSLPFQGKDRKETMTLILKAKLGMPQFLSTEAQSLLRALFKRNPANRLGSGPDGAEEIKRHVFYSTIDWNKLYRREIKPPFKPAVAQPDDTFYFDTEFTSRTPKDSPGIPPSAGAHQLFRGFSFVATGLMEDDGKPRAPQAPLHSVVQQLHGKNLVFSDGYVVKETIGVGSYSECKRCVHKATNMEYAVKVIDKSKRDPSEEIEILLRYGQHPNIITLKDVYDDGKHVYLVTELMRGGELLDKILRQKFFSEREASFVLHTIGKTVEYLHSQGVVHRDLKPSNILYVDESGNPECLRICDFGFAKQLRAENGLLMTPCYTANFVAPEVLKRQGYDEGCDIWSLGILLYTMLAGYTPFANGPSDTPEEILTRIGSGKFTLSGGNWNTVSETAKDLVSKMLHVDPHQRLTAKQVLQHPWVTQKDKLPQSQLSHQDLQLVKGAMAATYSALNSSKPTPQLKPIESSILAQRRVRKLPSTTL

In the case of `CCOc1cc(N2CCC(O)CC2)ccc1Nc1ncc2c(n1)N(C)c1ccccc1C(=O)N2C`, the Activity in series [1] turned out to be 31%; in series [2], 28%; in series [21], 3.3 g/dL. The half-inhibitory concentration (IC50) in series [3], in series [4], in [5], in series [6], in [7] and in [8] was greater than 50 µM each time. This molecule registered an IC50 in series [9] greater than 50 µM. In addition, the inhibition in series [10] was -3.2%; in series [13], 15.9%; in series [14], 2.3%; in series [16] it was 3.2%; in series [17], 8%; in series [18], 2.6%. For the same molecule, the inhibition in series [19] is 1.8%; in series [20], 0.6%. For the same molecule, the inhibition at 50 µM in [11] was -53.5%; in [12] it was -80.5%; in series [15], -21.5%.
